Data from ChEMBL document CHEMBL1212766, “Dose escalation study of the safety, tolerability, and pharmacokinetics of nemonoxacin (TG-873870), a novel potent broad-spectrum nonfluorinated quinolone, in healthy volunteers” (Antimicrob Agents Chemother, 2010).
≈ marks a conversion by molar mass, not a printed value.

What was measured:
[1] = test system: Streptococcus pneumoniae; experiment: Ratio of fAUC to MIC90 for Penicillin-sensitive Streptococcus pneumoniae; type: functional
How it was run: (§1)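 Fasted healthy adults got a single oral 500 mg dose with 240 ml water. Plasma was sampled predose to 96 h and assayed by LC-MS/MS (5–5,000 ng/ml). Cmax was read from individual profiles, and AUC0-∞ came from linear trapezoid plus extrapolation. Free fraction was measured by ultrafiltration (30,000 MWCO) of 0.5 and 6 h plasma. Free exposure was divided by the isolate MIC90.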

[2] = test system: Streptococcus pneumoniae; experiment: Antimicrobial activity against penicillin-resistant Streptococcus pneumoniae; type: functional
[3] = Clearance in healthy human assessed as recovery of unchanged drug in urine at 25 […], po administered as single dose; type: ADME, organism-based; set-up: route oral; details: read-out: Recovered in urine
How it was run: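 Healthy volunteers, six on drug per cohort, fasted 10 h and given one oral dose with 240 ml water, then fasted 4 h more. Urine was pooled over intervals from 0-2 to 72-96 h and stored at about −70°C. Drug was measured by solid-phase extraction and LC-MS/MS (LLOQ 200 ng/ml), giving the percent of dose recovered unchanged. Values are means (SD).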

[4] = test system: Homo sapiens; experiment: AUC (0 to infinity) in healthy human at 1500 mg, po administered as single dose; details: in vivo
[5] = Cmax in healthy human at 1500 mg, po administered as single dose; details: in vivo
[6] = Cmax in healthy human at 25 mg, po administered as single dose; details: in vivo
[7] = test system: Homo sapiens; experiment: Toxicity in healthy human assessed as occurrence of abdominal pain at 50 […], po; type: organism-based, Abdomen; set-up: route oral; details: in vivo
How it was run: (§2)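 Double-blind, placebo-controlled single ascending oral dose; two placebo and six active subjects per cohort. Adverse events were recorded throughout the dosing period and at follow-up, with confinement to 96 h after dosing. Results are reported as number and percentage of subjects with the event (n/N × 100).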

[8] = Tmax in healthy human at 250 mg, po administered as single dose; details: in vivo
[9] = test system: Homo sapiens; experiment: Toxicity in healthy human assessed as occurrence of erythema at 50 […], po; type: organism-based; set-up: route oral; details: in vivo
[10] = Cmax in healthy human at 500 mg, po administered as single dose; details: in vivo
[11] = Renal clearance in healthy human at 1000 […], po administered as single dose; type: ADME, organism-based, Kidney; set-up: route oral; details: in vivo, read-out: CL_renal (converted)
How it was run: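 Renal clearance (CL_r) came from noncompartmental analysis of plasma drawn through 96 h and urine collected over fixed intervals to 96 h. Subjects were fasted healthy volunteers, six per dose cohort, given one oral dose with 240 ml water. Plasma and urine were assayed by LC-MS/MS after solid-phase extraction, with urine LLOQ 200 ng/ml. Values are means (SD).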

[12] = Terminal phase elimination half-life in healthy human at 25 […], po administered single dose; type: ADME, organism-based; set-up: route oral; details: in vivo
How it was run: (§3)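 After one fasted oral dose (six healthy subjects per cohort), plasma was sampled from 0.5 to 96 h and assayed by LC-MS/MS (LLOQ 5 ng/ml). λz came from least-squares regression on at least the last three log-concentration points, and t1/2 = 0.693/λz. Values are means (SD).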

[13] = test system: Homo sapiens; experiment: AUC (0 to infinity) in healthy human at 50 mg/kg, po administered as single dose; type: ADME, organism-based, Plasma; set-up: time infinity, route oral; details: in vivo
[14] = test system: Homo sapiens; experiment: Toxicity in healthy human assessed as occurrence of pustular rashes at 125 […], po; type: organism-based; set-up: route oral; details: in vivo
[15] = test system: Homo sapiens; experiment: Terminal volume of distribution in healthy human at 1000 mg, po administered as single dose; details: in vivo
[16] = test system: Homo sapiens; experiment: Toxicity in healthy human assessed as occurrence of abdominal pain at 250 […], po; type: organism-based, Abdomen; set-up: route oral; details: in vivo; how it was run: as §2
[17] = test system: Homo sapiens; experiment: Toxicity in healthy human assessed as occurrence of headache at 250 […], po; type: organism-based; set-up: route oral; details: in vivo
[18] = test system: Homo sapiens; experiment: Terminal volume of distribution in healthy human at 50 mg, po administered as single dose; details: in vivo
[19] = test system: Homo sapiens; experiment: AUC (0 to infinity) in healthy human at 125 […], po administered as single dose; type: ADME, organism-based, Plasma; set-up: time infinity, route oral; details: in vivo
[20] = test system: Homo sapiens; experiment: Toxicity in healthy human assessed as occurrence of oral hypoesthesia at 25 […], po; type: organism-based; set-up: route oral; details: in vivo
[21] = test system: Homo sapiens; experiment: Terminal volume of distribution in healthy human at 125 mg, po administered as single dose; details: in vivo
[22] = test system: Streptococcus pneumoniae; experiment: Ratio of fCmax to MIC90 for penicillin-sensitive Streptococcus pneumoniae; type: functional; how it was run: as §1
[23] = test system: Streptococcus pneumoniae; experiment: Ratio of fCmax to MIC90 for ciprofloxacin-resistant Streptococcus pneumoniae; type: functional; how it was run: as §1
[24] = Terminal phase elimination half-life in healthy human at 1500 mg, po administered single dose; details: in vivo
[25] = Terminal phase elimination half-life in healthy human at 500 […], po administered single dose; type: ADME, organism-based; set-up: route oral; details: in vivo; how it was run: as §3
[26] = test system: Homo sapiens; experiment: Toxicity in healthy human assessed as occurrence of headache at 50 […], po; type: organism-based; set-up: route oral; details: in vivo
[27] = test system: Homo sapiens; experiment: Clearance in healthy human at 1500 mg, po administered as single dose; details: in vivo
[28] = test system: Homo sapiens; experiment: Toxicity in healthy human assessed as occurrence of contact dermatitis at 500 […], po; type: organism-based; set-up: route oral; details: in vivo
[29] = test system: Homo sapiens; experiment: Toxicity in healthy human assessed as occurrence of abdominal pain at 500 […], po; type: organism-based, Abdomen; set-up: route oral; details: in vivo; how it was run: as §2
[30] = test system: Streptococcus pneumoniae; experiment: Ratio of fAUC to MIC90 for Streptococcus pneumoniae; type: functional; how it was run: as §1
[31] = test system: Homo sapiens; experiment: Toxicity in healthy human assessed as occurrence of pruritus at 50 […], po; type: organism-based; set-up: route oral; details: in vivo
[32] = test system: Homo sapiens; experiment: Toxicity in healthy human assessed as occurrence of oral hypoesthesia at 1500 […], po; type: organism-based; set-up: route oral; details: in vivo
[33] = Tmax in healthy human at 1500 […], po administered as single dose; type: ADME, organism-based; set-up: route oral; details: in vivo
How it was run: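 Tmax was read by visual inspection of individual plasma concentration–time profiles. Plasma was sampled at 0.5-h steps early on and then out to 96 h, and assayed by LC-MS/MS. Subjects were fasted healthy volunteers, six per cohort, given one oral dose with 240 ml water. Values are means (SD).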

[34] = Renal clearance in healthy human at 250 mg, po administered as single dose; details: in vivo, read-out: CL_renal (converted)
[35] = Renal clearance in healthy human at 25 mg, po administered as single dose; details: in vivo, read-out: CL_renal (converted)
[36] = test system: Homo sapiens; experiment: Toxicity in healthy human assessed as occurrence of contact dermatitis at 50 […], po; type: organism-based; set-up: route oral; details: in vivo
How it was run: (§4)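 Randomized, double-blind, placebo-controlled single ascending oral doses in healthy volunteers (cohorts of 6 active, 2 placebo; 25–1,500 mg). After a 10-h fast, dose given with 240 ml water; fasting continued 4 h. Subjects were confined to 96 h postdose. AEs were recorded throughout dosing and at follow-up, reported as number and percentage of subjects with events per treatment.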

[37] = test system: Homo sapiens; experiment: Toxicity in healthy human assessed as occurrence of contact dermatitis at 250 […], po; type: organism-based; set-up: route oral; details: in vivo; how it was run: as §4
[38] = test system: Homo sapiens; experiment: Toxicity in healthy human assessed as occurrence of pustular rashes at 1000 […], po; type: organism-based; set-up: route oral; details: in vivo

COc1c(N2C[C@@H](C)C[C@H](N)C2)ccc2c(=O)c(C(=O)O)cn(C3CC3)c12 [NEMONOXACIN]
Ratio [1]: 1812 | MIC90 [2]: 0.03 µg/mL (≈ 0.0808 µM) | dose excreted [3]: 56.2% | AUC [4]: 117840 ng·h/mL | Cmax [5]: 12100 ng/mL | Cmax [6]: 150 ng/mL | Activity [7]: 0% | Tmax [8]: 0.92 h | Activity [9]: 0% | Cmax [10]: 3410 ng/mL | CL renal [11]: 1.4 mL/min/kg | half-life [12]: 9.71 h | AUC [13]: 2990 ng·h/mL | Activity [14]: 17% | Vbeta [15]: 5.28 L/kg | Activity [16]: 0% | Activity [17]: 0% | Vbeta [18]: 2.78 L/kg | AUC [19]: 7670 ng·h/mL | Activity [20]: 0% | Vbeta [21]: 3.38 L/kg | Ratio [22]: 191 | Ratio [23]: 24 | half-life [24]: 13 h | half-life [25]: 14.8 h | Activity [26]: 0% | CL [27]: 3 mL/min/kg | Activity [28]: 0% | Activity [29]: 0% | Ratio [30]: 1812 | Activity [31]: 17% | Activity [32]: 0% | Tmax [33]: 2.67 h | CL renal [34]: 1.83 mL/min/kg | CL renal [35]: 3 mL/min/kg | Activity [36]: 0% | Activity [37]: 0% | Activity [38]: 0%
